Screening data (PubChem)
This is a sample that favours compounds with a hit; in the whole collection about 1.9% have one here.
TLR4 MyD88 comp = blocks binding of human TLR4 to MyD88; AID 861; inhibition, % at 8.4 µM; O00206+Q99836; HeLa CL3-4 TLR4/MyD88 BLA complementation, FRET ratio; actives 0.18% (n = 200,000); in the data active means inhibition above about 25%;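 further: 0% = vehicle and 100% = reference inhibitor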
TLR9-MyD88 inh = blocks human TLR9 binding to MyD88; AID 504734; CHO BLA complementation TLR9-MyD88, CCF4 FRET ratio; inhibition, % at 4.98 µM; Q9NR96+Q99836; actives 0.21% (n = 340,000);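 active means inhibition above the mean over all tested compounds plus 3 SD, cut at about 21% in these data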;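 further: 0% = DMSO only wells and 100% = clavulanate BLA inhibitor control wells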
NOD2 RIPK2 PPI = NOD2-RIPK2 protein interaction inhibition. O43353. CHO BLA complementation NOD2-RIPK2, CCF4 ratio. inhibition, % at 4.98 µM. actives 0.38% (n = 360,000). AID 624267; in the data active means inhibition above about 21%;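 further: 0% = vehicle only and 100% = reference blocker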
MC4R barr agon = human MC4R agonism via beta-arrestin | actives 0.98% (n = 360,000) | activation, % at 8.9 µM | U2OS MC4R beta-arrestin complementation, luminescence; percent of melanotan II response, DMSO zero | P32245;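 active means activation above a per-plate cutoff, the mean activation of sample wells on that plate plus 3 SD, cut at about 8% in these data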
Target sequence (P32245 whole entry, looked up): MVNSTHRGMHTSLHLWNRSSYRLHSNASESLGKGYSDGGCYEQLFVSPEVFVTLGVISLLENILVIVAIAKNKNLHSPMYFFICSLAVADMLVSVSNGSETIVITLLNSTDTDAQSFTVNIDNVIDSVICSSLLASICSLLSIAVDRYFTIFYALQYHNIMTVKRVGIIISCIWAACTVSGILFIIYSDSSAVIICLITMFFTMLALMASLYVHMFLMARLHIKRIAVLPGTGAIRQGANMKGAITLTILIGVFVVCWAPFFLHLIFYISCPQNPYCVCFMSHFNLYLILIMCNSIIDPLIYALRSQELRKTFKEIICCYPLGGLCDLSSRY
MC4R antag cAMP = blocks human MC4R cAMP signaling | P32245 | MC4R-expressing cells, MTII-stimulated cAMP, LANCE TR-FRET | inhibition, % at 6.5 µM | actives 0.48% (n = 360,000);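 active means inhibition above its plate's cutoff, the mean of tested wells on that plate plus 3 SD, cut at about 29% in these data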;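 further: 0% = Melanotan II alone and 100% = Melanotan II plus saturating MCL0020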
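Test system: U2OS cells stably expressing human melanocortin 4 receptor (MC4R); also added: Melanotan II challenge; compound: 6.5 µM single dose; timing: 30-min compound preincubation, 1-h Melanotan II challenge, 1-h detection, room temperature; signal: Eu-cAMP/anti-cAMP TR-FRET, emission 671 nm; repeats: one well per compound, no replicates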
NTR1 ag = agonists of human neurotensin receptor NTR1; P30989; NTR1-U2OS beta-arrestin-GFP spot imaging, agonist mode; actives 0.17% (n = 330,000); activation, % at 20 µM;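 active means activation at or above 40% of the spot to cytoplasm intensity ratio, with at least 20 cells analyzed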;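 further: 0% = DMSO without peptide and 100% = 100 nM NTR1 peptide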
NOD2 RIPK2 conf = NOD2-RIPK2 interaction inhibition confirmed; shares compounds with NOD2 RIPK2 PPI; CHO cells, NOD2-RIPK2 BLA complementation, CCF4 FRET; actives 70% (n = 1,200); AID 624370; inhibition, % at 4.98 µM;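 active means mean inhibition across replicates above a set limit taken from the earlier primary screen, cut at about 21% in these data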;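 further: 0% = DMSO-only wells and the high end = clavulanate BLA-blocked wells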
NOD2 BLA counter = counter-screen for NOD2-RIPK2 interaction inhibitors: BLA reporter. shares compounds with NOD2 RIPK2 PPI. CHO BLA reporter, CCF4 FRET ratio, counterscreen. inhibition, % at 4.98 µM. actives 57% (n = 1,200). AID 624371;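 active means mean inhibition above the low-control mean inhibition plus three low-control SD, cut at about 11% in these data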;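 further: 0% = DMSO only wells and 100% = clavulanate high control wells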
The depositor's hits bear a star.

What do the screens show for `CC(c1ccccc1)n1c(CCCO)nc2ccccc21` (stereo not drawn)?
TLR9-MyD88 inh: -6; NOD2 RIPK2 PPI: 24*; MC4R barr agon: -1; MC4R antag cAMP: 6; NTR1 ag: 1; NOD2 RIPK2 conf: 2; NOD2 BLA counter: -1

Results for O=C(NC1CCCCC1)C(c1ccncc1)n1c(=O)c(-c2cc3ccccc3[nH]2)nc2ccccc21 (stereo not drawn) ?
NOD2 RIPK2 PPI: 53*; NOD2 RIPK2 conf: 48*; NOD2 BLA counter: 68*

Results for Cc1cccc(NS(=O)(=O)c2ccc(-c3cnc(C4CC4)o3)cc2)c1C ?
TLR9-MyD88 inh: 2; NOD2 RIPK2 PPI: 26*; MC4R barr agon: -1; MC4R antag cAMP: -16; NTR1 ag: 9; NOD2 RIPK2 conf: 14; NOD2 BLA counter: -1

Results for CCCn1nc(Oc2nc(N(C)C)nc(N(C)C)n2)ccc1=O ?
TLR4 MyD88 comp: -9; TLR9-MyD88 inh: -7; NOD2 RIPK2 PPI: -13; MC4R barr agon: 0; MC4R antag cAMP: 2; NTR1 ag: 0

Results for O=C(CCCN1C(=O)/C(=C\c2cccs2)SC1=S)Nc1cccc(C(=O)O)c1 ?
TLR4 MyD88 comp: 2; TLR9-MyD88 inh: 3; NOD2 RIPK2 PPI: 24*; MC4R barr agon: 3; MC4R antag cAMP: 14; NTR1 ag: 0; NOD2 RIPK2 conf: 5; NOD2 BLA counter: -4

How did CCCCc1c(-c2ccc(OC)cc2)ncn1CCc1ccccc1OC do in these assays?
NOD2 RIPK2 PPI: -10

Results for Cc1ccc(-c2cc(-c3n[nH]c(=S)o3)c3ccccc3n2)cc1 ?
TLR4 MyD88 comp: 4; TLR9-MyD88 inh: 7; NOD2 RIPK2 PPI: 22*; MC4R barr agon: -1; MC4R antag cAMP: 4; NOD2 RIPK2 conf: 10; NOD2 BLA counter: 7

Results for O=C(COc1ccccc1)Nc1ccccc1F ?
TLR9-MyD88 inh: -6; NOD2 RIPK2 PPI: -3; MC4R barr agon: 0; MC4R antag cAMP: 8; NTR1 ag: 0

What do the screens show for `CC(C)(C)NC(=O)C(c1ccncc1)n1c(=O)c(-c2cc3ccccc3[nH]2)nc2ccccc21` (stereo not drawn)?
NOD2 RIPK2 PPI: 49*; NOD2 RIPK2 conf: 48*; NOD2 BLA counter: 68*

What do the screens show for `Cc1ccc(C(=O)/C=C/c2cn(CN3CCN(C)CC3)c3ccccc23)cc1`?
TLR4 MyD88 comp: 23; TLR9-MyD88 inh: 10; NOD2 RIPK2 PPI: 24*; MC4R barr agon: 1; MC4R antag cAMP: 9; NTR1 ag: 38; NOD2 RIPK2 conf: 26*; NOD2 BLA counter: 38*

How did O=[N+]([O-])c1cc(Br)c(Nc2ccccc2)c([N+](=O)[O-])c1 do in these assays?
TLR9-MyD88 inh: 9; NOD2 RIPK2 PPI: 41*; MC4R barr agon: -4; MC4R antag cAMP: -55; NTR1 ag: 39; NOD2 RIPK2 conf: 58*; NOD2 BLA counter: -8

What do the screens show for `NS(=O)(=O)c1ccc(NS(=O)(=O)c2ccc(NC(=O)c3ccc(-c4ccccc4)cc3)cc2)cc1`?
TLR4 MyD88 comp: -7; TLR9-MyD88 inh: 3; NOD2 RIPK2 PPI: 24*; MC4R barr agon: 6; MC4R antag cAMP: -7; NTR1 ag: 6; NOD2 RIPK2 conf: 23*; NOD2 BLA counter: 28*

Results for COc1cc(NC(=O)Cn2c(C)cc3ccccc3c2=O)cc(OC)c1OC ?
TLR4 MyD88 comp: 1; TLR9-MyD88 inh: -2; NOD2 RIPK2 PPI: 32*; MC4R barr agon: -2; MC4R antag cAMP: 15; NTR1 ag: 0; NOD2 RIPK2 conf: 6; NOD2 BLA counter: -2

Results for O=C1C=C(c2c(O)ccc3ccccc23)c2ccccc2C1=O ?
TLR9-MyD88 inh: -5; NOD2 RIPK2 PPI: 21*; MC4R barr agon: 4; MC4R antag cAMP: 11; NOD2 RIPK2 conf: 15; NOD2 BLA counter: -11

How did O=C(C[n+]1ccccc1)c1ccc(NC(=O)c2ccccc2)cc1 do in these assays?
TLR4 MyD88 comp: 15; TLR9-MyD88 inh: 0; NOD2 RIPK2 PPI: 35*; MC4R barr agon: 2; MC4R antag cAMP: 21; NTR1 ag: -2; NOD2 RIPK2 conf: -1; NOD2 BLA counter: -7

Results for COc1ccccc1C(=O)OCCCN=C1NS(=O)(=O)c2ccccc21 ?
TLR4 MyD88 comp: -3; TLR9-MyD88 inh: 3; NOD2 RIPK2 PPI: 4; MC4R barr agon: -1; MC4R antag cAMP: 10; NTR1 ag: 0

What do the screens show for `CC(=O)Nc1cccc(NC=C(C#N)C#N)c1`?
TLR4 MyD88 comp: -4; TLR9-MyD88 inh: 6; NOD2 RIPK2 PPI: -17; MC4R barr agon: -1; MC4R antag cAMP: 9; NTR1 ag: 0

How did Cc1cn2nc(N)c3ccccc3c2n1 do in these assays?
TLR4 MyD88 comp: -4; TLR9-MyD88 inh: 1; NOD2 RIPK2 PPI: 37*; MC4R barr agon: 2; MC4R antag cAMP: 7; NTR1 ag: -1; NOD2 RIPK2 conf: -4; NOD2 BLA counter: 2

What do the screens show for `CCc1ccnc(NS(=O)(=O)c2ccc3c(c2)CCO3)c1`?
NOD2 RIPK2 PPI: -21; MC4R barr agon: -1; MC4R antag cAMP: 0; NTR1 ag: 0

What do the screens show for `CC(C)(C)NCC(=Cc1ccccc1)C(=O)c1ccccc1`?
TLR9-MyD88 inh: -2; NOD2 RIPK2 PPI: 27*; MC4R barr agon: -2; MC4R antag cAMP: 7; NOD2 RIPK2 conf: 24*; NOD2 BLA counter: 3

What do the screens show for `O=C(/C=C/c1ccccc1)OCN1C(=O)c2ccccc2C1=O`?
TLR9-MyD88 inh: 2; NOD2 RIPK2 PPI: -3; MC4R barr agon: -1; MC4R antag cAMP: 1; NTR1 ag: 1

What do the screens show for `Cc1occc1C(=O)N/N=C/C=C/c1ccc(N(C)C)cc1`?
TLR9-MyD88 inh: 11; NOD2 RIPK2 PPI: 27*; MC4R barr agon: -1; MC4R antag cAMP: -9; NTR1 ag: 0; NOD2 RIPK2 conf: 37*; NOD2 BLA counter: 37*

What do the screens show for `Cc1ccc(S(=O)(=O)Nc2cccnc2)cc1`?
TLR4 MyD88 comp: 5; TLR9-MyD88 inh: 8; NOD2 RIPK2 PPI: -8; MC4R barr agon: 1; MC4R antag cAMP: -1; NTR1 ag: 0

Results for Cc1cc(NC(=O)CCCS(=O)(=O)c2nc(-c3cccs3)cc(C(F)(F)F)n2)no1 ?
TLR4 MyD88 comp: 23; TLR9-MyD88 inh: 20; NOD2 RIPK2 PPI: 68*; MC4R barr agon: -3; MC4R antag cAMP: -18; NTR1 ag: 16; NOD2 RIPK2 conf: 43*; NOD2 BLA counter: 15*
